Laboratory results from ChEMBL document CHEMBL3091382, “The chemical synthesis and cytotoxicity of new sulfur analogues of 2-methoxy-lysophosphatidylcholine” (Bioorg Med Chem Lett, 2013).

Key:
[1] = Cytotoxicity against mouse betaTC3 cells assessed as cell viability at 25 uM after 24 hrs by MTT assay relative to control; type: cell-based, Beta-TC3; settings: read-out: Activity
Procedure, shortened: (§1)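 βTC-3 insulinoma cells seeded at 10,000 per well and cultured 24 and 48 h before exposure to natural LPC species or 2-methoxy sulfur analogues at 10 or 25 µM. Incubation for 24 or 48 h. Viability measured by MTT colorimetric assay and expressed as % of untreated cells, mean ± SD of four independent experimental repeats.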

[2] = Cytotoxicity against mouse betaTC3 cells assessed as cell viability at 25 uM after 48 hrs by MTT assay relative to control; type: cell-based, Beta-TC3; settings: read-out: Activity; procedure, shortened: as §1
[3] = Cytotoxicity against mouse betaTC3 cells assessed as cell viability at 10 uM after 48 hrs by MTT assay relative to control; type: cell-based, Beta-TC3; settings: read-out: Activity; procedure, shortened: as §1
[4] = Cytotoxicity against mouse betaTC3 cells assessed as cell viability at 10 uM after 24 hrs by MTT assay relative to control; type: cell-based, Beta-TC3; settings: read-out: Activity; procedure, shortened: as §1
[5] = Cytotoxicity against mouse betaTC3 cells assessed as cellular membrane damage at 25 uM after 24 hrs by LDH release assay; type: cell-based; settings: beta-tc3, 24 h
Procedure, shortened: (§2)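 βTC-3 insulinoma cells seeded at 10,000 per well and cultured 24 or 48 h, then exposed to compound for 24 h. LDH in the medium measured as a marker of membrane damage. Release expressed as percentage of that from cells given methanol alone. Mean ± SD, n = 4; significance taken at p < 0.05.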

[6] = Cytotoxicity against mouse betaTC3 cells assessed as cellular membrane damage at 10 uM after 24 hrs by LDH release assay; type: cell-based; settings: beta-tc3, 24 h; procedure, shortened: as §2

Compound | viability at 24 h, 25 µM [1] [%] | viability at 48 h, 25 µM [2] [%] | viability at 48 h, 10 µM [3] [%] | viability at 24 h, 10 µM [4] [%] | Activity [5] [%] | Activity [6]
CCCCCCCCCCCCCC(=O)OCC(COP(=O)([S-])OCC[N+](C)(C)C)OC (mixture of isomers) | 73.7 | 41.1 | 101 | 112 |  | 
CCCCCCCCCCCCCCCC(=O)OCC(COP(=S)([S-])OCC[N+](C)(C)C)OC (racemic) | 58.7 | 37.4 | 100 | 112 |  | 
CCCCCCCCCCCCCCCC(=O)OCC(COP(=O)([S-])OCC[N+](C)(C)C)OC (racemic) | 60.4 | 44.2 | 87.7 | 105 |  | 
CCCCCCCC/C=C\CCCCCCCC(=O)OC[C@@H](O)COP(=O)([O-])OCC[N+](C)(C)C | 81.1 | 68.5 | 93.4 | 130 | 9.04 | 
CCCCCCCC/C=C\CCCCCCCC(=O)OCC(COP(=S)([S-])OCC[N+](C)(C)C)OC (racemic) | 111 | 112 | 95.9 | 90.5 |  | 
CCCCCCCCCCCC(=O)OCC(COP(=O)([S-])OCC[N+](C)(C)C)OC (racemic) | 90.7 | 71.1 | 106 | 90.2 |  | 
CCCCCCCCCCCCCCCCCC(=O)OCC(COP(=S)([S-])OCC[N+](C)(C)C)OC (racemic) | 63.1 | 38.9 | 96.8 | 85.8 |  | 
CCCCCCCCCCCC(=O)OCC(COP(=S)([S-])OCC[N+](C)(C)C)OC (racemic) | 83.7 | 41.8 | 98.2 | 87.1 |  | 
CCCCCCCC/C=C\CCCCCCCC(=O)OCC(COP(=O)([S-])OCC[N+](C)(C)C)OC (racemic) | 144 | 133 | 92.4 | 121 |  | 
CCCCCCCCCCCC(=O)OC[C@@H](O)COP(=O)([O-])OCC[N+](C)(C)C [LYSOPHOSPHATIDYLCHOLINE] | 83 | 67.1 | 86.1 | 106 | 16.8 | 
CCCCCCCCCCCCCCCCCC(=O)OCC(COP(=O)([S-])OCC[N+](C)(C)C)OC (mixture of isomers) | 82.9 | 50.9 | 61.4 | 90.3 |  | 
CCCCCCCCCCCCCCCC(=O)OC[C@@H](O)COP(=O)([O-])OCC[N+](C)(C)C | 29.7 | 20.1 | 59.8 | 73.1 | 16.8 | Toxic
CCCCCCCCCCCCCCCCCC(=O)OC[C@@H](O)COP(=O)([O-])OCC[N+](C)(C)C | 38.7 | 29.5 | 59.3 | 88.8 |  | Toxic
CCCCCCCCCCCCCC(=O)OC[C@@H](O)COP(=O)([O-])OCC[N+](C)(C)C [LYSOPHOSPHATIDYLCHOLINE] | 26.3 | 7.5 | 53.1 | 75.5 |  | Toxic
CCCCCCCCCCCCCC(=O)OCC(COP(=S)([S-])OCC[N+](C)(C)C)OC (racemic) | 64.7 | 35.8 | 87.9 | 104 |  | 
